Measured values from different studies.
Protocols differ between the studies behind these lines.
Read-out: cell growth or viability

`Cc1nc(Nc2ncc(C(=O)Nc3c(C)cccc3Cl)s2)cc(N2CC[C@H](O)C2)n1` gave an inhibition of 7% (HuT78; ATP luminescence; 10 µM, 72 h).
With `OCn1ccnc1` the IC50 was 6.97 µM (SH-SY5Y; MTT; 24 h).
The IC50 of `Cc1cnc(CNC(=O)c2c(=O)c3ccc(N4CCCN(C)CC4)nc3n3c2sc2ccccc23)cn1` is reported as 0.33 µM (PLC-PRF-5; imaging; 72 h).
For `c1ccc(Oc2ccc(Nc3c4c(nc5ccccc35)CCC4)cc2)cc1`, the IC50 was 45.8 µM (J774.1; resazurin; 72 h).
`CCOC(=O)c1cc(C)n(Cn2cnc3ccccc32)n1` has an IC50 of 121 µM (SH-SY5Y; MTT; 24 h).
With `Cc1nc(NC(=O)N2CCC[C@H]2C(N)=O)sc1-c1ccnc(C(C)(C)C(F)(F)F)c1` the EC50 was 0.492 µM (NCI-H596; ATP luminescence; 5 days).
The IC50 of `Cc1cc(C)n(Cn2cnc3ccccc32)n1` is reported as 82.7 µM (SH-SY5Y; MTT; 24 h).
With `C[C@H](Nc1ccc2c(c1)OCCn1cc(N3C(=O)OC[C@H]3C(F)F)nc1-2)C(N)=O` the EC50 was 0.0829 µM (NCI-H596; ATP luminescence; 5 days).
With `CCOc1ccc(Nc2c3c(nc4ccccc24)CCC3)cc1` the IC50 was 33.2 µM (J774.1; resazurin; 72 h).
With `CN1CCN(c2ccc(Nc3c4ccccc4nc4ccccc34)cc2)CC1` the IC50 was 3.2 µM (PLC-PRF-5; imaging; 72 h).
For `[Cl-].[Li+]`, the IC50 was over 10000 µM (CHO; MTT).
